High-throughput results (PubChem)
CHRM5 antagonist – CHRM5 antagonism in calcium assay | P08912 | CHO-hM5 cells, Fluo-8 calcium fluorescence, ACh EC80 | inhibition, % at 3 µM | actives 0.59% (n = 360,000) | AID 624040;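 active = inhibition above a per-plate cutoff, the mean of that plate's test compounds plus 3 SD, cut at about 27% in these data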;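 also: 0% = acetylcholine EC80 with DMSO and 100% = DMSO without agonist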
Target sequence (P08912 whole entry, looked up): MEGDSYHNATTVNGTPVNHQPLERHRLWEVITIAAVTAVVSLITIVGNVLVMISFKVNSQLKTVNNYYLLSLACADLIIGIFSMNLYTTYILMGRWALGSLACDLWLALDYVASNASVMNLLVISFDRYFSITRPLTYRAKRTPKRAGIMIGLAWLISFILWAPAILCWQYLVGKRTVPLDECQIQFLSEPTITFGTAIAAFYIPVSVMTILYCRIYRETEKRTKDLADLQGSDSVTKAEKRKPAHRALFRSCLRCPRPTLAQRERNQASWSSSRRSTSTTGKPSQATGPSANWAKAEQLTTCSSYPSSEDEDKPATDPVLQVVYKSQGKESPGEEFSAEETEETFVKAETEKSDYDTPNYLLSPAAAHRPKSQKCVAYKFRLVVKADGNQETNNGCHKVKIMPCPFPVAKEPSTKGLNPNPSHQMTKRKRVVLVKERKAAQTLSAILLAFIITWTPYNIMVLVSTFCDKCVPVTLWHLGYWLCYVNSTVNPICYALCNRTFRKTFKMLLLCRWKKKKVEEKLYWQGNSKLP
M4 PAM – potentiates acetylcholine response at human M4 receptor | P08173 | CHO-K1 hM4/Gqi5, Fluo-8 calcium fluorescence, ACh EC20; 0% = ACh EC20, 100% = maximal ACh | actives 0.4% (n = 360,000) | activation, % at 3 µM;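 active = activation above its plate's cutoff, the mean activation of sample wells plus 3 SD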
CHRM5 PAM – potentiates acetylcholine response at human M5 receptor | P08912 | CHO-K1 hM5, Fluo-8 calcium, ACh EC20 PAM; 0% = ACh EC20, 100% = ACh EC100 | actives 0.3% (n = 360,000) | activation, % at 3 µM | AID 624038;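 active = activation above the run cutoff, the mean activation of all test compounds plus 3 SD, cut at about 18% in these data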
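Assay system: CHO-K1 hM5 cells. Also added: acetylcholine at EC20 concentration, added after compound. Dosing: 3 µM, single dose. Times: compound preincubation 140 s before EC20 acetylcholine addition. Signal: Fluo-8 calcium fluorescence. Measure: % activation relative to EC20 and EC100 ACh responses. Repeats: singlicate, one well per test compound.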
CHRM4 agonist – CHRM4 agonism in calcium assay. CHO-K1 hM4/Gqi5, Fluo-8 calcium fluorescence; vehicle 0%, full acetylcholine response 100%. activation, % at 3 µM. actives 0.14% (n = 360,000);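 active = activation above the run mean over all test wells plus 3 SD, cut at about 32% in these data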;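 also: peak over basal fluorescence ratio per well then scaled between controls; 0% = DMSO wells and 100% = acetylcholine at EC100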
M5 ag – CHRM5 agonism in calcium assay | CHO-K1 hM5 cells, Fluo-8 calcium fluorescence; 0% DMSO wells, 100% maximal acetylcholine response | actives 0.19% (n = 360,000) | activation, % at 3 µM | P08912 | AID 624037;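 active = activation above the run's mean over test compounds plus 3 SD, cut at about 23% in these data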;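 also: signal is peak over basal fluorescence ratio across the kinetic read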
CHRM4 antagonist – CHRM4 antagonism in calcium assay. actives 0.73% (n = 360,000). inhibition, % at 3 µM. AID 624125. P08173. CHO-hM4 cells, ACh EC80, Fluo-8 calcium fluorescence;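 active = inhibition above its plate's cutoff, the mean inhibition of sample wells plus 3 SD, cut at about 27% in these data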;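 also: 0% = acetylcholine EC80 with DMSO and 100% = DMSO without agonist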
Active calls of the source: *; ! = repeats disagree. Compounds with a hit are over-represented: about 1.8% of the library has one in this group of screens.

SMILES	CHRM5 antagonist	M4 PAM	CHRM5 PAM	CHRM4 agonist	M5 ag	CHRM4 antagonist
O=C(Nc1cccc(NC(=O)c2ccc(-c3ccc(Br)cc3)o2)c1)c1ccccc1	6	23	7	1	-3	4
CCOC(=O)Nc1ccc2c(c1)N(C(=O)OC)c1ccccc1CC2	1	10	0	0	-3	-6
Cc1nn(CC(=O)Nc2ccc3c(c2)CCC3)c(C)c1[N+](=O)[O-]	-10	0	-2	3	-2	-29
CCCNC(=O)C1(C)CCN(CCC(=O)c2ccc(Br)cc2)C1 (configuration not stated)	7	-9	-2	0	0	2
COc1ccccc1Oc1ncnc2c1cnn2-c1ccccc1	12	-4	-4	0	-6	-2
O=[N+]([O-])c1ccc(-c2cccnc2)cc1	4	1	18*	1	2	3
COCC(=O)N(Cc1cc2cc(C)ccc2[nH]c1=O)c1ccccc1	-2	23*	6	2	0	-21
COc1cccc(C2=NOC(C(=O)N3CCOCC3)C2)c1 (configuration not stated)	10	29*	-3	1	0	9
Cc1ccc(CNC(=O)CN2C(=O)COc3ccc(S(=O)(=O)N4CCCCC4)cc32)o1	6	-3	2	2	-5	12
O=C(N/N=C/c1ccc(N2CCOCC2)c([N+](=O)[O-])c1)c1ccc(F)cc1	0	-4	-6	6	2	-7
CC(=O)N1CCN(S(=O)(=O)c2cccc(C(=O)NC3CCCC(C)C3C)c2)CC1 (configuration not stated)	12	1	-1	1	-1	-12
CCN(CC)CCC(C)OC(c1ccccc1)c1ccccc1 (configuration not stated)	38*	-22	-33	2	-13	6
Cc1cc(C)[n+](-c2ccc(C(C)C)cc2)c2[nH]c(=O)[nH]c(=O)c12	-1	-33	-9	0	-7	41*
CC(=O)Nc1ccc(C(=O)N2CCc3cc4c(cc3C2C)OCCCO4)cc1 (configuration not stated)	3	-14	-3	1	-6	39*
OCCCNc1ncnc2c1[nH]c1ccccc12	9	-2	0	0	-1	0
Cc1cccc(CS(=O)(=O)c2nnc([C@H](Cc3ccccc3)NC(=O)OC(C)(C)C)o2)c1	8	-16	1	7	3	67*
CN(C)S(=O)(=O)c1ccc(C(=O)Nc2ccc(CCC(=O)N3CCCC3)cc2)cc1	3	10	-5	1	-1	1
CC1(C)N=C(N)N=C(N)N1c1ccc(Oc2ccc(Cl)cc2)c(Cl)c1	33*	-11	-21	0	-11	5
CC(C)C(C)NC(=O)CN1C(=O)NC2(CCc3ccccc32)C1=O (configuration not stated)	-4	14*	5	0	0	-24
CCc1nc2ccc(C(=O)N(C)CC(=O)Nc3ccc(F)c(F)c3F)cc2nc1CC	7	7	4	1	0	-4
CCOC(=O)Nc1ccc2c(c1)N(C(=O)N1CCN(C)CC1)c1ccccc1S2	60*	-22	-18	5	-7	6
Cc1c(Br)c([N+](=O)[O-])nn1CC(=O)N1CCc2ccccc2C1	-8	-5	6	0	-2	-6
COc1ccc(N=C2S/C(=C\c3ccc(N4CCOCC4)o3)C(=O)N2CCc2c[nH]c3ccccc23)cc1	11	-13	-1	8	10	45*
O=C(O)c1cccc(Nc2nc3ccccc3nc2NS(=O)(=O)c2cccs2)c1	-8	18*	0	1	-1	-24
COc1ccccc1N1CCN(Cc2cc(=O)oc3cc(C)cc(C)c23)CC1	13	-1	0	1	0	3
SMILES	CHRM5 antagonist	M4 PAM	CHRM5 PAM	CHRM4 agonist	M5 ag	CHRM4 antagonist
CC1(C)O[C@@H]2C[C@H]3[C@@H]4CCC5=CC(=O)C=C[C@]5(C)[C@@]4(F)[C@@H](O)C[C@]3(C)[C@]2(C(=O)CO)O1	6	-15	-13	2	1	46*
C[C@@H]1CN([C@H](C)CO)C(=O)CCCn2nncc2CO[C@H]1CN(C)S(C)(=O)=O	-9	-16	8	-3	0	101*
Nc1nnc(SCC(=O)NNC(=O)c2ccccc2F)s1	-6	1	5	1	1	-20
COc1ccccc1/C=C/C(=O)OCC(=O)c1c(N)n(C)c(=O)n(C)c1=O	4	8	19*	1	2	6
O=C(Nc1ccc(C(=O)N2CCOCC2)cc1)c1cc(-c2cccnc2)nc2ccc(Cl)cc12	5	-6	-6	17	5	-9
CCCCNC(=O)CC(C(=O)N1CCc2ccccc21)n1ccnc1 (configuration not stated)	-10	34*	-2	0	6	28*
O=C(/C(=C/c1ccc(Cl)cc1)c1nc2ccccc2[nH]1)c1ccccc1	13	-20	-23	1	-5	38*
O=C(Oc1ccc2cccc(OC(=O)N3CCOCC3)c2c1)N1CCOCC1	2	1	19*	1	1	-2
COc1ccc(NC(=O)N[C@H]2C=C[C@@H](CC(=O)NC3CCC3)O[C@@H]2CO)cc1	-7	10	7	2	1	-13
CCOC(=O)c1cnc2ccc(Br)cc2c1NCC(C)O (configuration not stated)	-2	4	4	0	-2	-1
O=C(NCCN1CCCC1)c1ccc(Cn2c(=S)[nH]c3ccc(Br)cc3c2=O)cc1	26	-13	-33	6	46*	1
O=C(O)CSCC(=O)NCc1ccc(Cl)cc1	5	28*	-1	2	0	-14
CCN(c1ccccc1)S(=O)(=O)c1ccc(OC)c(NC(=O)C2CC(=O)N(Cc3ccccc3)C2)c1 (configuration not stated)	5	-11	-10	12	-2	-5
COc1ccc(CCn2c(=O)[nH]c3cc(C(=O)NCCCN4CCOCC4)ccc3c2=O)cc1OC	6	-1	2	1	3	-7
Cc1nnc(SCC(=O)c2cc(C)n(-c3ccc4c(c3)OCO4)c2C)s1	27*	-22	-11	11	-1	13
CCNC(=O)C1(C)CCN(C(=O)c2ccc3snnc3c2)C1 (configuration not stated)	1	10	-9	1	-2	-21
CCOC(=O)C1(C)CCCCN1C(=O)c1ccc(F)c(C)c1 (configuration not stated)	-4	2	-2	0	0	-8
COc1ccc(C)cc1NS(=O)(=O)c1ccc(NS(=O)(=O)c2ccc(NC(C)=O)cc2)cc1	4	22*	-7	0	-1	-2
O=C(NCc1cccc(Cl)c1)c1cc(COc2ccc3ncccc3c2)on1	22	-8	-23	17	4	11
